According to ChEMBL document CHEMBL4152206, “Design, synthesis, cytotoxicity and mechanism of novel dihydroartemisinin-coumarin hybrids as potential anti-cancer agents” (Eur J Med Chem, 2018):

Assays:
Format in all cases: functional, cell-based
HT-29 [1] = assay: Cytotoxicity against human HT-29 cells after 96 hrs under hypoxic condition by MTT assay
Procedure, shortened: (§1)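 MTT viability assay in HT-29 (high CA IX) and MDA-MB-231 (normal CA IX) cells under normoxic and hypoxic conditions; IC50 values reported.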

MDA-MB-231 [2] = assay: Cytotoxicity against human MDA-MB-231 cells after 96 hrs under hypoxic condition by MTT assay; procedure, shortened: as §1
MDA-MB-231 [3] = assay: Cytotoxicity against human MDA-MB-231 cells after 96 hrs under normoxic condition by MTT assay; procedure, shortened: as §1
HT-29 [4] = assay: Cytotoxicity against human HT-29 cells after 96 hrs under normoxic condition by MTT assay; procedure, shortened: as §1
[5] = Homo sapiens, HT-29, 96 h, read-out: IC50
[6] = Homo sapiens, MDA-MB-231, 96 h, read-out: IC50

Row | SMILES | IC50 (HT-29 [1]; [5]) [µM] | IC50 (MDA-MB-231 [2]; [6]) [µM] | IC50 (MDA-MB-231 [3]; [6]) [µM] | IC50 (HT-29 [4]; [5]) [µM] | IC50 (HT-29 [1]; ht-29) | IC50 (MDA-MB-231 [2]; mda-mb-231) | IC50 (MDA-MB-231 [3]; mda-mb-231) | IC50 (HT-29 [4]; ht-29)
1 | CCOC(=O)c1cc2ccc(O[C@H]3O[C@@H]4O[C@@]5(C)CC[C@H]6[C@H](C)CC[C@@H]([C@H]3C)[C@@]46OO5)cc2oc1=O | 7.17 | 2.85 | 21.9 | 3.45 | – | – | – | –
2 | Cc1c(C)c2ccc(O[C@H]3O[C@@H]4O[C@@]5(C)CC[C@H]6[C@H](C)CC[C@@H]([C@H]3C)[C@@]46OO5)cc2oc1=O | 30.3 | 6.44 | 78.8 | 11.8 | – | – | – | –
3 | Cc1cc(=O)oc2cc(OCCn3cc(CCO[C@H]4O[C@@H]5O[C@@]6(C)CC[C@H]7[C@H](C)CC[C@@H]([C@H]4C)[C@@]57OO6)nn3)ccc12 | 10.7 | 18.2 | 17 | 5.72 | – | – | – | –
4 | Cc1c(C)c2ccc(OCCn3cc(CCO[C@H]4O[C@@H]5O[C@@]6(C)CC[C@H]7[C@H](C)CC[C@@H]([C@H]4C)[C@@]57OO6)nn3)cc2oc1=O | 14.6 | 52.3 | 56.7 | 3.47 | – | – | – | –
5 | Cc1c(F)c(=O)oc2cc(-n3cc(CO[C@H]4O[C@@H]5O[C@@]6(C)CC[C@H]7[C@H](C)CC[C@@H]([C@H]4C)[C@@]57OO6)nn3)ccc12 | 7.39 | 2.6 | 3.47 | 3.35 | – | – | – | –
6 | Cc1c(C)c2ccc(OCCCn3cc(CCO[C@H]4O[C@@H]5O[C@@]6(C)CC[C@H]7[C@H](C)CC[C@@H]([C@H]4C)[C@@]57OO6)nn3)cc2oc1=O | 0.11 | 33.2 | > 100 | 5 | – | – | – | –
7 | Cc1c(Cl)c(=O)oc2cc(OCCn3cc(CCO[C@H]4O[C@@H]5O[C@@]6(C)CC[C@H]7[C@H](C)CC[C@@H]([C@H]4C)[C@@]57OO6)nn3)ccc12 | 2.37 | 7.24 | 7.53 | 5.28 | – | – | – | –
8 | COc1cccc2c1C(=O)c1c(O)c3c(c(O)c1C2=O)C[C@@](O)(C(=O)CO)C[C@@H]3O[C@H]1C[C@H](N)[C@H](O)[C@H](C)O1 [DOXORUBICIN] | 0.25 | 5.98 | 1.07 | 0.24 | – | – | – | –
9 | C[C@H]1[C@@H](Oc2ccc3c(C(F)(F)F)cc(=O)oc3c2)O[C@@H]2O[C@@]3(C)CC[C@H]4[C@H](C)CC[C@@H]1[C@@]24OO3 | 22.3 | 3.25 | 56.8 | 11.1 | – | – | – | –
10 | Cc1cc(=O)oc2cc(-n3cc(CO[C@H]4O[C@@H]5O[C@@]6(C)CC[C@H]7[C@H](C)CC[C@@H]([C@H]4C)[C@@]57OO6)nn3)ccc12 | 5.09 | 49.8 | 21.5 | 10.8 | – | – | – | –
11 | Cc1cc(=O)oc2cc(OCCO[C@H]3O[C@@H]4O[C@@]5(C)CC[C@H]6[C@H](C)CC[C@@H]([C@H]3C)[C@@]46OO5)ccc12 | 3.69 | 0.1 | 4.29 | 2.35 | – | – | – | –
12 | Cc1c(Cl)c(=O)oc2cc(OCCCn3cc(CCO[C@H]4O[C@@H]5O[C@@]6(C)CC[C@H]7[C@H](C)CC[C@@H]([C@H]4C)[C@@]57OO6)nn3)ccc12 | 1.68 | 6.07 | 31 | 1.19 | – | – | – | –
13 | Cc1c(C)c2ccc(OCCO[C@H]3O[C@@H]4O[C@@]5(C)CC[C@H]6[C@H](C)CC[C@@H]([C@H]3C)[C@@]46OO5)cc2oc1=O | 57.2 | 12.8 | 57.2 | 12.8 | – | – | – | –
14 | Cc1c(Cl)c(=O)oc2cc(OCCO[C@H]3O[C@@H]4O[C@@]5(C)CC[C@H]6[C@H](C)CC[C@@H]([C@H]3C)[C@@]46OO5)ccc12 | 7.02 | 5.36 | 18 | 23.9 | – | – | – | –
15 | C[C@H]1[C@@H](O)O[C@@H]2O[C@@]3(C)CC[C@H]4[C@H](C)CC[C@@H]1[C@@]24OO3 [ARTENIMOL] | 18.5 | 5.64 | 47.1 | > 100 | – | – | – | –
16 | Cc1c(Cl)c(=O)oc2cc(-n3cc(CCO[C@H]4O[C@@H]5O[C@@]6(C)CC[C@H]7[C@H](C)CC[C@@H]([C@H]4C)[C@@]57OO6)nn3)ccc12 | 0.01 | 1.03 | 5.19 | 1.5 | – | – | – | –
17 | C[C@H]1[C@@H](OCCc2cn(CCOc3ccc4c(C(F)(F)F)cc(=O)oc4c3)nn2)O[C@@H]2O[C@@]3(C)CC[C@H]4[C@H](C)CC[C@@H]1[C@@]24OO3 | 4.01 | 14.2 | 17.9 | 3.58 | – | – | – | –
18 | Cc1cc(=O)oc2cc(OCCCO[C@H]3O[C@@H]4O[C@@]5(C)CC[C@H]6[C@H](C)CC[C@@H]([C@H]3C)[C@@]46OO5)ccc12 | 8.71 | 22.9 | 30 | 13.8 | – | – | – | –

Row | SMILES | IC50 (HT-29 [1]; [5]) [µM] | IC50 (MDA-MB-231 [2]; [6]) [µM] | IC50 (MDA-MB-231 [3]; [6]) [µM] | IC50 (HT-29 [4]; [5]) [µM] | IC50 (HT-29 [1]; ht-29) | IC50 (MDA-MB-231 [2]; mda-mb-231) | IC50 (MDA-MB-231 [3]; mda-mb-231) | IC50 (HT-29 [4]; ht-29)
19 | Cc1c(C)c2ccc(OCCCO[C@H]3O[C@@H]4O[C@@]5(C)CC[C@H]6[C@H](C)CC[C@@H]([C@H]3C)[C@@]46OO5)cc2oc1=O | 3.54 | 7.92 | 17.1 | 8.71 | – | – | – | –
20 | C[C@H]1[C@@H](OCCOc2ccc3c(C(F)(F)F)cc(=O)oc3c2)O[C@@H]2O[C@@]3(C)CC[C@H]4[C@H](C)CC[C@@H]1[C@@]24OO3 | 5.59 | 6.14 | 15.2 | 54.8 | – | – | – | –
21 | Cc1c(C)c2ccc(-n3cc(CCO[C@H]4O[C@@H]5O[C@@]6(C)CC[C@H]7[C@H](C)CC[C@@H]([C@H]4C)[C@@]57OO6)nn3)cc2oc1=O | 0.08 | 3.58 | 3.75 | 4.71 | – | – | – | –
22 | CC(=O)Nc1nnc(S(N)(=O)=O)s1 [ACETAZOLAMIDE] | > 100 | > 100 | > 100 | > 100 | – | – | – | –
23 | Cc1cc(=O)oc2cc(OCCCn3cc(CCO[C@H]4O[C@@H]5O[C@@]6(C)CC[C@H]7[C@H](C)CC[C@@H]([C@H]4C)[C@@]57OO6)nn3)ccc12 | 0.11 | 14.4 | 72.2 | 6.87 | – | – | – | –
24 | COC(=O)c1cc2ccc(OCCCn3cc(CCO[C@H]4O[C@@H]5O[C@@]6(C)CC[C@H]7[C@H](C)CC[C@@H]([C@H]4C)[C@@]57OO6)nn3)cc2oc1=O | – | – | – | – | Nd(Insoluble) | Nd(Insoluble) | Nd(Insoluble) | Nd(Insoluble)
25 | C[C@H]1[C@@H](OCCCOc2ccc3c(C(F)(F)F)cc(=O)oc3c2)O[C@@H]2O[C@@]3(C)CC[C@H]4[C@H](C)CC[C@@H]1[C@@]24OO3 | 1.19 | 8.86 | 13.6 | 4.57 | – | – | – | –
26 | Cc1c(F)c(=O)oc2cc(-n3cc(CCO[C@H]4O[C@@H]5O[C@@]6(C)CC[C@H]7[C@H](C)CC[C@@H]([C@H]4C)[C@@]57OO6)nn3)ccc12 | 5.66 | 3.36 | 3.84 | 9.89 | – | – | – | –
27 | Cc1c(Cl)c(=O)oc2cc(OCCCO[C@H]3O[C@@H]4O[C@@]5(C)CC[C@H]6[C@H](C)CC[C@@H]([C@H]3C)[C@@]46OO5)ccc12 | 8.05 | 2.38 | 0.6 | 2.55 | – | – | – | –
28 | C[C@H]1[C@@H](OCCc2cn(CCCOc3ccc4c(C(F)(F)F)cc(=O)oc4c3)nn2)O[C@@H]2O[C@@]3(C)CC[C@H]4[C@H](C)CC[C@@H]1[C@@]24OO3 | 4.29 | 6.58 | 32.5 | 5.88 | – | – | – | –
29 | C[C@H]1[C@@H](OCCc2cn(-c3ccc4c(C(F)(F)F)cc(=O)oc4c3)nn2)O[C@@H]2O[C@@]3(C)CC[C@H]4[C@H](C)CC[C@@H]1[C@@]24OO3 | 10.3 | 95.7 | 1.85 | 6.07 | – | – | – | –
30 | COC(=O)c1cc2ccc(OCCn3cc(CCO[C@H]4O[C@@H]5O[C@@]6(C)CC[C@H]7[C@H](C)CC[C@@H]([C@H]4C)[C@@]57OO6)nn3)cc2oc1=O | 75.7 | 58.4 | 61 | 67.2 | – | – | – | –
31 | Cc1c(C)c2ccc(-n3cc(CO[C@H]4O[C@@H]5O[C@@]6(C)CC[C@H]7[C@H](C)CC[C@@H]([C@H]4C)[C@@]57OO6)nn3)cc2oc1=O | 0.02 | 4.85 | 23.4 | 2.67 | – | – | – | –
32 | Cc1cc(=O)oc2cc(-n3cc(CCO[C@H]4O[C@@H]5O[C@@]6(C)CC[C@H]7[C@H](C)CC[C@@H]([C@H]4C)[C@@]57OO6)nn3)ccc12 | 10.9 | 9.96 | 3.78 | 8.95 | – | – | – | –
33 | Cc1c(Cl)c(=O)oc2cc(O[C@H]3O[C@@H]4O[C@@]5(C)CC[C@H]6[C@H](C)CC[C@@H]([C@H]3C)[C@@]46OO5)ccc12 | 0.41 | 1.4 | 50.5 | 1.28 | – | – | – | –
34 | Cc1c(Cl)c(=O)oc2cc(-n3cc(CO[C@H]4O[C@@H]5O[C@@]6(C)CC[C@H]7[C@H](C)CC[C@@H]([C@H]4C)[C@@]57OO6)nn3)ccc12 | 1.15 | 24.7 | 50.5 | 4.27 | – | – | – | –
35 | C[C@H]1[C@@H](OCc2cn(-c3ccc4c(C(F)(F)F)cc(=O)oc4c3)nn2)O[C@@H]2O[C@@]3(C)CC[C@H]4[C@H](C)CC[C@@H]1[C@@]24OO3 | 5.33 | 49.6 | > 100 | 5.22 | – | – | – | –
